From article PMC4629469 (Bioorganic & medicinal chemistry letters, 2015)

Assays:
[1] = target: T1, M1 recombinant human mAChRs (Homo sapiens, UniProt P11229); assay: [3H]NMS binding to CHO cell membranes expressing M1 mAChR; conditions: vs compound 1
T1 sequence (P11229 1-460): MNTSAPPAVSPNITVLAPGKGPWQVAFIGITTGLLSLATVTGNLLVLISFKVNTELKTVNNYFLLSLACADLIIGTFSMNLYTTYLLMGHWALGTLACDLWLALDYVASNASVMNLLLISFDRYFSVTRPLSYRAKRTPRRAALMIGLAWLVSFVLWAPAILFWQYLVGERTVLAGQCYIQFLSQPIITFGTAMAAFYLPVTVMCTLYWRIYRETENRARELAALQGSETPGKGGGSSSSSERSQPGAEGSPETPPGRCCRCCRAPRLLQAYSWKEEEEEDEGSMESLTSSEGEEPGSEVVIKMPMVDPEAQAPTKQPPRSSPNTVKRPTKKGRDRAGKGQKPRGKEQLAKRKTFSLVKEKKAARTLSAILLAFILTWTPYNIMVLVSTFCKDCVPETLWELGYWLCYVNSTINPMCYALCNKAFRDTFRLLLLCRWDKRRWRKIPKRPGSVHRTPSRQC

[2] = target: M3 recombinant human mAChRs (Homo sapiens, UniProt P20309); assay: [3H]NMS binding to CHO cell membranes expressing M3 mAChR; conditions: vs compound 1
Chain of M3 recombinant human mAChRs (P20309 whole entry): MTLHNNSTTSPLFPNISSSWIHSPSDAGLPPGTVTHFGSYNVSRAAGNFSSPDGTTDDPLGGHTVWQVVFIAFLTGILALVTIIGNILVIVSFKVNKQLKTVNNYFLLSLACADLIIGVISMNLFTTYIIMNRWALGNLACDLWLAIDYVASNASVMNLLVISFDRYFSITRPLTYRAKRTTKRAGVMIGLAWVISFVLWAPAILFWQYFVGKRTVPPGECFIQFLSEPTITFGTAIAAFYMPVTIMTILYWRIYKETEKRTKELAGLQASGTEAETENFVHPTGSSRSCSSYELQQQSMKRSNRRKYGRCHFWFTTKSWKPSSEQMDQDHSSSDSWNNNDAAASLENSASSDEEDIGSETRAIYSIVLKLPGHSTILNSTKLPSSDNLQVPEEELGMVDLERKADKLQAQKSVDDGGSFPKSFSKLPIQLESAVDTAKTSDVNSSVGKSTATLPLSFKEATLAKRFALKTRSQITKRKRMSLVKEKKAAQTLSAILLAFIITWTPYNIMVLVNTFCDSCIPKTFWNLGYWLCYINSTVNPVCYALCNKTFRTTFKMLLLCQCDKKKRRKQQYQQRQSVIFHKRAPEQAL

[3] = target: T2, M5 recombinant human mAChRs (Homo sapiens, UniProt P08912); assay: [3H]NMS binding to CHO cell membranes expressing M5 mAChR; conditions: vs compound 1
T2 sequence (P08912 1-532): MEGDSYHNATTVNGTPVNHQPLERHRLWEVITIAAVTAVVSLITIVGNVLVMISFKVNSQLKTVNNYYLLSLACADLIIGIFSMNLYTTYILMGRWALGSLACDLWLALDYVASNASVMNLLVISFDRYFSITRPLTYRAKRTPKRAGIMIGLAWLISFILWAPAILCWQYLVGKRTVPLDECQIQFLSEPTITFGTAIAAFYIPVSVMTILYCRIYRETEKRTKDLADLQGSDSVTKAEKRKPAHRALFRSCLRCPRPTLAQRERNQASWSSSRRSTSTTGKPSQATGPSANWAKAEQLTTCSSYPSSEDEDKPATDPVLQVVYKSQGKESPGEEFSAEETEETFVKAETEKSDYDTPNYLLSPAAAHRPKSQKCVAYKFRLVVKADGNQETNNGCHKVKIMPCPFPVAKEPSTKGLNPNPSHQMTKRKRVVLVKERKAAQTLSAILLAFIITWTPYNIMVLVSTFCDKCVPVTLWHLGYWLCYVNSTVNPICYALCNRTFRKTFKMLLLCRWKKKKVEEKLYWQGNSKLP

[4] = system: M1, M3, and M5 human mAChRs; assay: [3H]NMS binding, comparison over all three mAChR subtypes
How it was run: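 Membranes from CHO cells stably expressing recombinant human M1, M3 or M5 mAChR. Inhibition of [3H]N-methylscopolamine binding by the test compound gives IC50, which is converted to Ki by the Cheng–Prusoff equation. Ki is the mean ± SEM of three independent experiments, each run in duplicate. Subtype comparisons use these Ki values at each receptor.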

| SMILES | fold higher affinity at M1 compared with compound 1 [1] [fold] | fold higher affinity at M3 compared with compound 1 [2] [fold] | decrease of affinity at M5 compared with compound 1 [3] [%] | subtype selectivity ([4]; M5 over M1 and M3) | fold increase in affinity of the reverse ester ([4]; 6a vs 4a, all three mAChRs) [fold] |
| --- | --- | --- | --- | --- | --- |
| COc1ccc(CCOC(=O)C2(c3ccccc3)CCN(C)CC2)cc1OC [Compound 4a] | 2 | 19 | 30 | not subtype selective |  |
| COc1ccc(CCC(=O)OCC2(c3ccccc3)CCN(C)CC2)cc1OC [Compound 6a] |  |  |  |  | 1 to 3 |
